NRP1-CendR mod: modulators of CendR peptide binding to human neuropilin-1. O14786. FAM-RPARPAR peptide binding to NRP-1, fluorescence polarization. inhibition, % at 25 µM. actives 0.85% (n = 360,000). AID 602438;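 active = inhibition or corrected inhibition above about 18%, plus a signal ratio from 0.5 to 1.5, limit read from the data, passing the limit was not always enough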
DAGLB inhibitor: diacylglycerol lipase beta (human) inhibition; inhibition, % at 5.17 µM; actives 0.059% (n = 340,000); Q8NCG7; HEK293T DAGLB membrane lysate, EnzChek fluorogenic substrate; in the data active = inhibition above about 34%;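 also: 0% = enzyme with vehicle and 100% = wells lacking enzyme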
Target sequence (Q8NCG7 whole entry, looked up): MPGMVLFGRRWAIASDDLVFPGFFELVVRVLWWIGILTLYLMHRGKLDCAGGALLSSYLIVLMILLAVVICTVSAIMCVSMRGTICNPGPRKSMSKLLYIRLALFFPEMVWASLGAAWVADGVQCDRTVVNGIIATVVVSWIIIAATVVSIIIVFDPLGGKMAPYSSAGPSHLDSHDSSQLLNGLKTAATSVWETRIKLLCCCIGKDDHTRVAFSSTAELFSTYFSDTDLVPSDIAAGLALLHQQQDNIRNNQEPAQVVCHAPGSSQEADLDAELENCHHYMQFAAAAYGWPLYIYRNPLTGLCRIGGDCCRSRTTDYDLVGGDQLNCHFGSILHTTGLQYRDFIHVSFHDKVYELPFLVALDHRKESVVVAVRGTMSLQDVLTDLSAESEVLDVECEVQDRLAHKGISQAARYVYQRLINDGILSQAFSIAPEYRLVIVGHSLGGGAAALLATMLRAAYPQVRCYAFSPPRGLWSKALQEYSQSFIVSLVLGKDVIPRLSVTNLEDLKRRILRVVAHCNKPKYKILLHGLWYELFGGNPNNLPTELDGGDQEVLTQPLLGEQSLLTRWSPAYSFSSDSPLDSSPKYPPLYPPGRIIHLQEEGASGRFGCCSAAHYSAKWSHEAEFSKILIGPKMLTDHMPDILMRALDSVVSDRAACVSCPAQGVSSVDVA
MIN6 prolif: induces beta-cell replication in MIN6 cells | MIN6 cells proliferation, ATPlite luminescence, 48 h; cells starved in 0.2% serum; 100% = growth in 10% serum | proliferation, % at 10 µM | actives 0.29% (n = 330,000);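 active = compounds whose signal lies at least 3.5 SD above the mean of all wells on their plate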;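 also: 0% = DMSO-treated cells in low-serum medium and 100% = 10% serum control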
Myeloid diff MLP: promotes myeloid progenitor differentiation; calls only at 10 µM; actives 1% (n = 360,000); ER-HoxA9 myeloid progenitors, lysozyme-GFP differentiation, flow cytometry;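 active = normalized GFP-positive differentiation at or above the plate's own cutoff, the solvent-only control mean plus 3 SD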;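 also: cells exposed to compound for four days before flow analysis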
SENP1 inh: blocks the human SENP1 SUMO protease catalytic domain; Q9P0U3; recombinant SENP1 catalytic domain, CyPet-SUMO1-YPet FRET cleavage; actives 0.21% (n = 360,000); inhibition, % at 10 µM; AID 624204;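 active = inhibition at least 30% at 10 µM, raw YFP signal under a set limit, fluorescence ratio 0.5 to 1.5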;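 also: 0% = enzyme with DMSO and 100% = no enzyme wells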
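Compound: 10 µM single point, 0.5% DMSO; Test system: hSENP1 catalytic domain, recombinant; Timing: 50 min reaction at room temperature; Technique: FRET, CFP and YFP emission; Control set: no-enzyme wells low, DMSO-plus-enzyme wells high control.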
MT1-MMP act inh: inhibitors of human MT1-MMP activation. AID 651647. GFP/RFP ratio change, % at 20 µM. HT1080 RFP-PRO-GFP cells, GFP/RFP ratio fluorescence, overnight; percent of plate control window, DMSO zero. P50281. actives 0.061% (n = 360,000);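 active = GFP/RFP ratio change of at least 30% with cell ATP level not reduced by more than half and red fluorescence within 50% of control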
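Test system: HT1080 cells expressing an RFP-PRO-GFP fluorescent reporter construct / Compound dosing: single-point 20 µM compound, 1% DMSO / Schedule: cells overnight before dosing, compound overnight, 37 °C, 5% CO2 / Evaluation: GFP/RFP fluorescence ratio / Control set: DMSO and RFP-L50D-GFP cell wells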
Active calls of the source: *; i = inactive; ? = inconclusive; . = no result shown; + = active, no number. Sampled rows, rich in hits. Any-hit rate of the full collection: about 2.4%.

SMILES	NRP1-CendR mod	DAGLB inhibitor	MIN6 prolif	Myeloid diff MLP	SENP1 inh	MT1-MMP act inh
COc1ccc(CNC(=O)CSc2ncnc3nc[nH]c23)cc1	-6	0	1	i	0	2
O=C(CCNC(=O)c1ccc([N+](=O)[O-])cc1)Nc1ccc(S(=O)(=O)N2CCOCC2)cc1	19	-1	-1	i	0	-5
O=S(=O)(CC(CN1CCCCC1)N1CCCCC1)c1ccc2ccccc2c1 (stereo unspecified)	1	0	.	?	-1	-12
O=C(O)C1CCN(C(=O)CSc2nc3cc(Cl)ccc3c(=O)n2Cc2ccccc2)CC1	1	-1	0	.	2	4
COc1ccc(N2C(=O)/C(=C/c3ccc([N+](=O)[O-])cc3)C=C2c2ccccc2)cc1	3	4	-4	+	-1	-4
CC(C)c1ccc(NC(=O)CCNC(=O)Cn2cnc3ccccc3c2=O)cc1	0	0	2	i	1	4
CC(C)CCn1c(SCC(=O)OCn2nnc3ccccc3c2=O)nc2ccccc2c1=O	-1	-6	-3	i	0	5
Oc1ccc(Cl)cc1C=Nc1ccccc1Br	-16	-1	-2	i	-15	-3
O=C(CN1C(=O)COc2ccc(Cl)cc21)Nc1ccc2c(c1)OCCO2	-6	0	-2	+	2	-5
Cc1nn(C)c2nc(-c3cccs3)cc(C(F)(F)F)c12	-12	-8	-1	i	0	0
O=C(O)c1nn(-c2ccc(Cl)cc2)ccc1=O	19*	0	1	i	1	-5
O=C(O)c1ccccc1NS(=O)(=O)c1ccc(NN=Cc2ccccc2F)c([N+](=O)[O-])c1	-34	24	-5	i	3	8
CC(=O)Nc1sc(/C(C#N)=C\c2cccc(Cl)c2)nc1-c1ccc(C)cc1	137	-76	.	+	-27	-2
CCc1cc(C(=O)N2CCCC(C(=O)c3ccc(OC)c(F)c3)C2)n(C)n1 (stereo unspecified)	-4	-1	-4	i	2	1
Cc1nnc(SCCn2c(N3CCC(C)CC3)nc3c2c(=O)[nH]c(=O)n3C)s1	5	0	4	+	2	6
COc1cccc(CNC(=O)CCCn2ncn3c(cc4occc43)c2=O)c1	7	-1	-1	+	0	2
CNC(=S)NN(c1ccccc1)c1ccccc1	44*	-2	3	i	1	-1
Cc1cc(NC(=O)CSc2c(C)[nH]c3ccccc23)no1	4	-1	3	+	0	0
CC(C)(C)OC(=O)[C@H](Cc1ccccc1)NC(=O)c1nc[nH]c1C(=O)N1CCN(C(=O)OC(C)(C)C)CC1	27*	-3	-5	i	2	8
COCCN1C(=O)/C(=C2/C(=O)N(CC(=O)Nc3ccccc3Cl)c3ccccc32)SC1=S	28*	3	1	?	2	10
O=C(CN1Cc2ccccc2C1=O)Nc1ccc2c(c1)OCCO2	-2	1	-5	i	-1	-2
CCc1c(C)nc(SCC(=O)NNC(=O)c2ccco2)[nH]c1=O	1	-1	-1	+	1	0
CCc1ccc(NC(=O)/C(C#N)=C/c2cc3ccc(C)cc3nc2N2CCOCC2)cc1	-86	-3	0	i	30	-55
CC1=C(C(=O)Nc2cccc(C(=O)NC3CCCC(C)C3C)c2)SCCO1 (stereo unspecified)	3	-3	-3	+	-1	6
CN(C(=O)COC(=O)c1cnc(Cl)c(Cl)c1)C1CCCCC1	24*	2	-7	i	1	-8

Screening results from PubChem BioAssay.
